According to ChEMBL document CHEMBL1147795, “cis-2,5-dicyanopyrrolidine inhibitors of dipeptidyl peptidase IV: synthesis and in vitro, in vivo, and X-ray crystallographic characterization” (J Med Chem, 2006):
The source made the active and inactive calls. No cut-off for these calls is given here.

Experiments:
[1] = biological target: Dipeptidyl peptidase 4 (Homo sapiens, UniProt P27487); assay: Inhibition of human recombinant DPP4
[2] = biological target: Dipeptidyl peptidase 4 (Mus musculus) (UniProt P28843); assay: Lowering of glucose level in diabetic KK/H1J mouse at 10 mg/kg, po; format: functional, organism-based; design: dose 10 mg/kg
Procedure, shortened: (§1)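 Diabetic KK/H1J mice fasted overnight, 10 per group, dosed orally in 0.5% methylcellulose. Glucose given orally at t = 15 min; plasma glucose at t = 45 min.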

[3] = Half life in Sprague-Dawley rat at 1 mg/kg, iv; format: ADME, organism-based; design: dose 1 mg/kg, route intravenous; settings: in vivo
Procedure, shortened: (§2)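 Male Sprague-Dawley rats (200-250 g), jugular vein cannulated. IV bolus 1.0 mg/kg in sterile saline; oral gavage 5.0 mg/kg in 0.5% methylcellulose. Blood sampled 0 to 24 h into lithium heparin, plasma frozen at -70 °C, compound quantified by LC/MS/MS after acetonitrile protein precipitation (standard curve 1.0-2000 ng/mL).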

[4] = Half life in Sprague-Dawley rat at 5 mg/kg, po; format: ADME, organism-based; design: dose 5 mg/kg, route oral; settings: in vivo; procedure, shortened: as §2
[5] = species on record: Rattus norvegicus; assay: Hepatic clearance in Sprague-Dawley rat; format: ADME, organism-based, Liver; settings: in vivo; procedure, shortened: as §2
[6] = Volume of distribution in Sprague-Dawley rat; format: ADME, organism-based; settings: in vivo, read-out: Vdss; procedure, shortened: as §2
[7] = Bioavailability in Sprague-Dawley rat; format: ADME, organism-based; settings: in vivo; procedure, shortened: as §2
[8] = biological target: Dipeptidyl peptidase 4 (Mus musculus) (UniProt P28843); assay: Lowering of glucose level in diabetic KK/H1J mouse at 5 mg/kg, po; format: functional, organism-based; design: dose 5 mg/kg; procedure, shortened: as §1
[9] = biological target: Dipeptidyl peptidase 4 (Mus musculus) (UniProt P28843); assay: Lowering of glucose level in diabetic KK/H1J mouse at 0.3 mg/kg, po; format: functional, organism-based; design: dose 0.3 mg/kg
Procedure, shortened: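 Overnight-fasted diabetic KK/H1J mice, 10 per group, given compound orally in 0.5% methylcellulose (0.2 mL per mouse), then an oral glucose challenge at t = 15 min. Retro-orbital bleeds were taken at 0, 15 and 45 min for plasma glucose. […] Scored significant or nonsignificant.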

[10] = biological target: Dipeptidyl peptidase 4 (Mus musculus) (UniProt P28843); assay: Increase in plasma GLP1 level in KK mouse at 5 mg/kg, po after 2 hrs; format: functional, organism-based; design: dose 5 mg/kg
Procedure, shortened: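 Fed KK mice dosed 5 mg kg^-1 orally at t = 0. Blood sampled at intervals over 2 h for plasma GLP-1 and DPP-IV activity.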

[11] = biological target: Dipeptidyl peptidase 4 (Mus musculus) (UniProt P28843); assay: Lowering of glucose level in diabetic KK/H1J mouse at 2.5 mg/kg, po; format: functional, organism-based; design: dose 2.5 mg/kg; procedure, shortened: as §1
[12] = Solubility in phosphate buffered saline at pH 6.5; format: physicochemical
Procedure, shortened: (§3)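 Solubility of the mono-hydrochloride salt measured in PBS pH 6.5 and in unbuffered water; final pH of the water solution 2.0.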

[13] = Solubility in unbuffered water; format: physicochemical; procedure, shortened: as §3
[14] = biological target: Dipeptidyl peptidase 4 (Mus musculus) (UniProt P28843); assay: Lowering of glucose level in diabetic KK/H1J mouse at 3 mg/kg, po; format: functional, organism-based; design: dose 3 mg/kg; procedure, shortened: as §1
[15] = Bioavailability in cynomolgus monkey; format: ADME, organism-based, Macaca fascicularis; settings: in vivo
Procedure, shortened: (§4)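 Dog and monkey PK: oral dosing at 1 mg kg^-1 in sterile water, intravenous at 1 mg kg^-1 in sterile saline.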

[16] = species on record: Rattus norvegicus; assay: Cmax in Sprague-Dawley rat; format: ADME, organism-based; settings: in vivo; procedure, shortened: as §2
[17] = test system: Rhesus monkey; assay: Increase in thiocyanate ion in monkey plasma at 3 mg/kg, po after 24 hrs; format: ADME, organism-based; design: dose 3 mg/kg, route oral; settings: in vivo
Procedure, shortened: (§5)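 Stored plasma from earlier oral dosing (rat 15 mg kg^-1, dog and monkey 3 mg kg^-1) analysed for thiocyanate through 24 h, compared with the t = 0 sample.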

[18] = Tmax in Sprague-Dawley rat; format: ADME, organism-based; settings: in vivo; procedure, shortened: as §2
[19] = Tmax in cynomolgus monkey; format: ADME, organism-based, Macaca fascicularis; settings: in vivo; procedure, shortened: as §4
[20] = Percent of unbound ligand in Beagle dog plasma; format: ADME, cell-free, Canis lupus familiaris
[21] = Percent of unbound ligand in cynomolgus monkey plasma; format: ADME, cell-free, Macaca fascicularis
[22] = Half life in Beagle dog at 1 mg/kg, po; format: ADME, organism-based, Canis lupus familiaris; design: dose 1 mg/kg, route oral; settings: in vivo; procedure, shortened: as §4
[23] = Half life in Beagle dog at 1 mg/kg, iv; format: ADME, organism-based, Canis lupus familiaris; design: dose 1 mg/kg, route intravenous; settings: in vivo; procedure, shortened: as §4
[24] = Percent of unbound ligand in Sprague-Dawley rat plasma; format: ADME, cell-free
[25] = Bioavailability in Beagle dog; format: ADME, organism-based, Canis lupus familiaris; settings: in vivo; procedure, shortened: as §4
[26] = species on record: Canis familiaris; assay: Hepatic clearance in Beagle dog; format: ADME, organism-based, Canis lupus familiaris, Liver; settings: in vivo; procedure, shortened: as §4
[27] = Tmax in Beagle dog; format: ADME, organism-based, Canis lupus familiaris; settings: in vivo; procedure, shortened: as §4
[28] = Half life in cynomolgus monkey at 1 mg/kg, iv; format: ADME, organism-based, Macaca fascicularis; design: dose 1 mg/kg, route intravenous; settings: in vivo; procedure, shortened: as §4
[29] = Volume of distribution in Beagle dog; format: ADME, organism-based, Canis lupus familiaris; settings: in vivo, read-out: Vdss; procedure, shortened: as §4
[30] = test system: Rattus norvegicus; assay: Increase in thiocyanate ion in rat plasma at 15 mg/kg, po after 24 hrs; format: ADME, organism-based; design: dose 15 mg/kg, route oral; settings: in vivo; procedure, shortened: as §5
[31] = Half life in cynomolgus monkey at 1 mg/kg, po; format: ADME, organism-based, Macaca fascicularis; design: dose 1 mg/kg, route oral; settings: in vivo; procedure, shortened: as §4
[32] = test system: Canis familiaris; assay: Increase in thiocyanate ion in dog plasma at 3 mg/kg, po after 24 hrs; format: ADME, organism-based, Canis lupus familiaris; design: dose 3 mg/kg, route oral; settings: in vivo; procedure, shortened: as §5
[33] = Volume of distribution in cynomolgus monkey; format: ADME, organism-based, Macaca fascicularis; settings: in vivo, read-out: Vdss; procedure, shortened: as §4
[34] = Percent of unbound ligand in human plasma; format: ADME
[35] = species on record: Rattus norvegicus; assay: AUC (0-infinity) in Sprague-Dawley rat; format: ADME, organism-based, Plasma; design: time infinity; settings: in vivo; procedure, shortened: as §2
[36] = test system: Cynomolgus monkey; assay: Hepatic clearance in cynomolgus monkey; format: ADME, organism-based, Macaca fascicularis, Liver; settings: in vivo; procedure, shortened: as §4

Sequence of Dipeptidyl peptidase 4 (Mus musculus) (P28843 whole entry, looked up): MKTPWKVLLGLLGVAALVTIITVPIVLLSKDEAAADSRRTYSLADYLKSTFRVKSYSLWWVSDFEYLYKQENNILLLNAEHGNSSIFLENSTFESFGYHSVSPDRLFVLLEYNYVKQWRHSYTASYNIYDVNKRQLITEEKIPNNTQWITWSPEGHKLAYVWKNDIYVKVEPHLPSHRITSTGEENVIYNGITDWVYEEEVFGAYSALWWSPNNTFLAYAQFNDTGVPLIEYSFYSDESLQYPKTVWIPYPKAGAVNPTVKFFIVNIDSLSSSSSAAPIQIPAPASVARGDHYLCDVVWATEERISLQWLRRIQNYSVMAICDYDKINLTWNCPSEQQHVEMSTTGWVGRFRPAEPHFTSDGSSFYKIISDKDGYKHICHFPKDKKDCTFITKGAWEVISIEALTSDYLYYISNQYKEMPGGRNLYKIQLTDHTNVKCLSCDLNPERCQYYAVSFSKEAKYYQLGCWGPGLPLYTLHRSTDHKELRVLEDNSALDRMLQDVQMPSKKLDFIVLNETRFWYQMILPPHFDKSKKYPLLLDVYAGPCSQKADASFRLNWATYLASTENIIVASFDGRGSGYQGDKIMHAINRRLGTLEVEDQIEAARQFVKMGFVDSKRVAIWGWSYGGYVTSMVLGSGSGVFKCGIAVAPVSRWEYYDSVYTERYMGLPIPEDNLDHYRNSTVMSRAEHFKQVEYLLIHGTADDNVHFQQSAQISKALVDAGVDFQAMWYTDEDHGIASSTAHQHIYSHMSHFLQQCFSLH
Sequence of Dipeptidyl peptidase 4 (P27487 whole entry): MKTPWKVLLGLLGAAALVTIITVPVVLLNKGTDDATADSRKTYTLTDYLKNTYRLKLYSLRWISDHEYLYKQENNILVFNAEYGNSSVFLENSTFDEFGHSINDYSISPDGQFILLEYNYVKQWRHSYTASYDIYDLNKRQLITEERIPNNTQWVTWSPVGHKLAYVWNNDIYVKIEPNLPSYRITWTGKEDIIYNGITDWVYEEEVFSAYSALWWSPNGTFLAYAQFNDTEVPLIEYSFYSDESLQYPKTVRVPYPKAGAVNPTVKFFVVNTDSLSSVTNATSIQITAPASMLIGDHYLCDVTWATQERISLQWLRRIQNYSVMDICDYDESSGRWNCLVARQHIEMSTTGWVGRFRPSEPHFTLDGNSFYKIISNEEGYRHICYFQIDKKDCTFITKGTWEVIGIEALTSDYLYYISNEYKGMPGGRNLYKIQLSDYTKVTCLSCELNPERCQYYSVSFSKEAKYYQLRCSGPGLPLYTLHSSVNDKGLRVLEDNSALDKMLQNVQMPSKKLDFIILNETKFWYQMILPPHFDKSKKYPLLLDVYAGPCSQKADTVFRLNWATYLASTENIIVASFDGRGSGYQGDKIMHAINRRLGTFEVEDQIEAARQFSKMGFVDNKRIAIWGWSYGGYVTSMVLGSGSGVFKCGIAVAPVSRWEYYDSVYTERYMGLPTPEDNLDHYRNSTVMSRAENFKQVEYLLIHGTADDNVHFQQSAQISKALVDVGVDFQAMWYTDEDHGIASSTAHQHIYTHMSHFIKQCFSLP

In the case of `N#C[C@@H]1CC[C@H](C#N)N1C(=O)CNC1(CCO)CCCC1`, the IC50 [1] is reported as > 3 µM.
In the case of `CNC(=O)C1(NCC(=O)N2[C@H](C#N)CC[C@@H]2C#N)CCCC1`, the IC50 [1] is reported as > 3 µM.
In the case of `COCC1(NCC(=O)N2[C@H](C#N)CC[C@@H]2C#N)CCCC1`, the Activity [2] is reported as 74%, the IC50 [1] is reported as 0.084 µM and the half-life [3] is reported as 12 min. For the same compound, the half-life [4] was 38.4 min, the CL [5] was 98 mL/min/kg and the Vd [6] was 1.6 L/kg. For the same compound, the bioavailability [7] was 48%.
With `N#C[C@@H]1CC[C@H](C#N)N1C(=O)CNC1(Cc2ccccc2)CCCCC1` the IC50 [1] was > 3 µM.
Work on `N#C[C@@H]1CC[C@H](C#N)N1C(=O)CNC12CC3CC(CC1C3)C2` yielded an Activity [8] of 62% and an IC50 [1] of 0.072 µM.
For `N#C[C@@H]1CC[C@H](C#N)N1C(=O)CNC1(CO)CCCC1` [listing 1 of 2 here], the Activity [2] was 67%, the Activity [9] was 46% and the Activity [10] was “Active”. The Activity [11] was 59%.
With `Cl.N#C[C@@H]1CC[C@H](C#N)N1C(=O)CNC1(CO)CCCC1` the solubility [12] was > 76 mg/mL and the solubility [13] was 200 mg/mL.
For `CC1(C)CCCC1(C)NCC(=O)N1[C@H](C#N)CC[C@@H]1C#N` (stereo partly drawn), the IC50 [1] was > 3 µM.
With `N#C[C@@H]1CC[C@H](c2ccccc2)N1C(=O)CNC1(CO)CCCC1` the IC50 [1] was > 30 µM.
For `CC1(NCC(=O)N2[C@H](C#N)CC[C@@H]2C#N)CCSC1` (stereo partly drawn), the IC50 [1] was > 3 µM.
With `CCC1(NCC(=O)N2[C@H](C#N)CC[C@@H]2C#N)CCCCC1` the IC50 [1] was > 3 µM.
In the case of `C#CC1(NCC(=O)N2[C@H](C#N)CC[C@@H]2C#N)CCCCC1`, the IC50 [1] is reported as > 3 µM.
With `C[C@@H]1CC(C)(NCC(=O)N2[C@H](C#N)CC[C@@H]2C#N)C[C@@H]1C` (stereo partly drawn) the IC50 [1] was > 3 µM.
In the case of `COC(=O)C1(NCC(=O)N2[C@H](C#N)CC[C@@H]2C#N)CCCC1`, the IC50 [1] is reported as > 3 µM.
For `CC(C)(C)C(C)(C)NCC(=O)N1[C@H](C#N)CC[C@@H]1C#N`, the IC50 [1] was > 3 µM.
With `N#C[C@@H]1CC[C@H](C#N)N1C(=O)CNC12CC3(F)CC(F)(CC(F)(C3)C1)C2` the IC50 [1] was > 3 µM.
`N#C[C@@H]1CC[C@H](C#N)N1C(=O)CNC12CC3CC(CC(O)(C3)C1)C2` gave an IC50 [1] of 0.074 µM, an Activity [14] of 45% and a half-life [3] of 24 min. It also gave a half-life [4] of 84 min, a CL [5] of 130 mL/min/kg and a Vd [6] of 2.7 L/kg. It also gave a bioavailability [7] of 42%.
For `CCC(C)(C)NCC(=O)N1[C@H](C#N)CC[C@@H]1C#N`, the IC50 [1] was > 3 µM.
`N#C[C@@H]1CC[C@H](C#N)N1C(=O)CNC12CC3CC(CC(C3)C1)C2` gave an Activity [14] of 55%, a half-life [3] of 36 min and a CL [5] of 80 mL/min/kg. The Vd [6] was 3.1 L/kg.
`CCCCOCC1(NCC(=O)N2[C@H](C#N)CC[C@@H]2C#N)CCCC1` gave an Activity [2] of 16% and an IC50 [1] of 0.091 µM.
In the case of `CCC(C)(CC)NCC(=O)N1[C@H](C#N)CC[C@@H]1C#N`, the IC50 [1] is reported as > 3 µM.
In the case of `N[C@H](C(=O)N1CC(F)(F)C(F)(F)C1)C1CCCCC1`, the Activity [2] is reported as 57%.
With `N#C[C@@H]1CC[C@H](C#N)N1C(=O)CNC1(CO)CCCC1` [listing 2 of 2 here] the bioavailability [15] was 42%, the Cmax [16] was “Dose-dependent effect” and the Activity [17] was “Not Active”. The Tmax [18] was ≤ 60 min, the Tmax [19] was ≤ 60 min and the fraction unbound [20] was 1. For the same compound, the fraction unbound [21] was 0.84, the half-life [22] was 318 min and the half-life [3] was 18 min. For the same compound, the half-life [23] was 48 min, the fraction unbound [24] was 1 and the half-life [4] was 162 min. The bioavailability [25] was 93%, the CL [26] was 22 mL/min/kg and the Tmax [27] was ≤ 60 min. For the same compound, the CL [5] was 70 mL/min/kg, the half-life [28] was 36 min and the Vd [6] was 1.4 L/kg. The Vd [29] was 1.3 L/kg, the Activity [30] was “Not Active” and the half-life [31] was 144 min. For the same compound, the Activity [32] was “Not Active”, the Vd [33] was 1.7 L/kg and the bioavailability [7] was 77%. The fraction unbound [34] was 0.77, the AUC [35] was “Dose-dependent effect” and the CL [36] was 42 mL/min/kg.
With `CCOCC1(NCC(=O)N2[C@H](C#N)CC[C@@H]2C#N)CCCC1` the Activity [2] was 79% and the IC50 [1] was 0.064 µM.
In the case of `CCC(C)(C)C1CCC(C)(NCC(=O)N2[C@H](C#N)CC[C@@H]2C#N)C1` (stereo partly drawn), the IC50 [1] is reported as > 3 µM.
With `N#C[C@@H]1C[C@H](O)CN1C(=O)CNC12CC3CC(CC(C3)C1)C2` the IC50 [1] was > 30 µM.
For `N#C[C@@H]1CC[C@H](C#N)N1C(=O)CNC1(CCCO)CCCCC1`, the IC50 [1] was > 3 µM.
With `CC1(NCC(=O)N2[C@H](C#N)CC[C@@H]2C#N)COC(C)(C)OC1` the IC50 [1] was > 3 µM.
For `C[C@H]1CC[C@@H](C#N)N1C(=O)CNC12CC3CC(CC(C3)C1)C2`, the IC50 [1] was > 30 µM.
For `CC(C)C(C)(C)NCC(=O)N1[C@H](C#N)CC[C@@H]1C#N`, the IC50 [1] was > 3 µM.
